Results reported in the RNAGym collection of RNA variant scans (doi:10.1126/science.aae0568).
Fewer inactive variants are shown than the library holds.

B1: tRNA (parent)
chain: GUUCCGUUGGCGUAAUGGUAACGCGUCUCCCUCCUAAGGAGAAGACUGCGGGUUCGAGUCCCGUACGGAACG

Variants of: B1
Test: yeast fitness relative to wild type (ratio to wild type); higher = fitter; tRNA-Arg(CCU), competitive growth, 37 C, YPD
Summary of the method: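 Amplicons of the tRNA-Arg(CCU) gene were sequenced, 100-nucleotide paired-end, from the start population and from each end population of a pooled yeast competition. The competition, in six parallel replicates, lasted 24 hours in YPD at 37°C. Fitness relative to wild type was calculated from changes in genotype frequencies. Genotypes had to have ≥ 100 starting reads, and estimates < 0.5 were set to 0.5.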

Variant	yeast fitness
G6A C22G C24U U47A A70C	≤ 0.5
G6A U26G G48A C61U	0.684
G6A G18C C49U C61G	≤ 0.5
G6C A20G A42C A45C	≤ 0.5
G6C A37G A40U A45C	0.702
G6A C11U A43U C62G C66A A69C	≤ 0.5
G6A C11A U26A G52A	≤ 0.5
G6A C11A C49G	≤ 0.5
G6A U13G C55A	≤ 0.5
G6A C11G A21G C27G C29U U35G A70C	≤ 0.5
G6A G9C A14C C27A C31U C34A A42C C46G	≤ 0.5
G6A C29U C31U C33G U35C	≤ 0.5
G6A C11G	0.738
G6A C11A U19A	0.53
G6A G25A A45U C62A	≤ 0.5
G6A C29G G38C A40G A45C	≤ 0.5
G6A U13G A42C	0.711
G6C A15C A21C C34U A37U	0.502
G6A C22G U47A	≤ 0.5
G6A U16A G25C	0.644
G6A U59C G68A	0.567
G6A C62A	0.873
G6A G17A G38C	0.708
G6C A36C A40G G48A A65U C66U A69U	≤ 0.5

Variant	yeast fitness
G6A U8C A42C A45U A57G A70C	≤ 0.5
G6A C29A C55U	0.514
G6A C31U U32C G67C	0.593
G6C A36U A65U	≤ 0.5
G6A G44A A69C	0.576
G6A A57U G58A A65U	≤ 0.5
G6C A37C G51A G52A U53C C62A	0.561
G6A G9C C24U C30G C31A A43G A65C	≤ 0.5
G6A C27U A57U	0.544
G6A U8C A20C C27U	≤ 0.5
G6A C24G U35A C46U G51C C55U A65C	≤ 0.5
G6A C34U	0.65
G6A C24U C49U C61G C66U A69U	≤ 0.5
G6C A20G C22A C31G	≤ 0.5
G6A C49A G63A	≤ 0.5
G6A C24U C31A A43C U53C	≤ 0.5
G6A C22A C29U	≤ 0.5
G6A G17C C31A A36U	0.53
G6C A14C C29U C34G C46U C49U C66A G68C	≤ 0.5
G6A C24U C29G C49A	0.575
G6A C22U C31G	≤ 0.5
G6A C27U A45C U59C C62U	≤ 0.5
G6A G17C C31A A36U G56A	0.632
G6C A20U C30G C66U	≤ 0.5

Variant	yeast fitness
G6A G48C	0.884
G6A C27G A57C C66G	≤ 0.5
G6A U19A U53A C60A A69U	≤ 0.5
G6A G23C C60A	0.573
G6A C62A A70C	0.636
G6A U16G	0.85
G6A C27A A36G A70U	≤ 0.5
G6A C22G	0.702
G6C A14U C66U A69C	≤ 0.5
G6A C11G C22G C49A G51A	≤ 0.5
G6A U16C G67C	≤ 0.5
G6A A45G G67U	0.687
G6A U32A	0.809
G6A C24U C66U	0.647
G6C A37C C62A A69C	≤ 0.5
G6A C55U	0.677
G6A C30U U35C	≤ 0.5
G6A C62U C66A	0.548
G6A U13G C27U	0.539
G6A U54A C62U A65G G68A	0.548
G6A C11U A21C U28A C62U	≤ 0.5
G6A G9A C22U C30G	≤ 0.5
G6A G12A C22A	0.603
G6A C46G G51A	0.637

Variant	yeast fitness
G6A U13C A14U C30U A69U	≤ 0.5
G6A U13G	0.731
G6A U8A A14C A21U A40G	≤ 0.5
G6A G18C C22G A65C	≤ 0.5
G6A C24U C31A A43C G58C U64G	≤ 0.5
G6A U28G C34U	≤ 0.5
G6A C11A A43G G58A A65C C66U	≤ 0.5
G6A C34A A40U U64A	≤ 0.5
G6A C30U A65C A69G A70U	≤ 0.5
G6A C24U	0.733
G6C A15G C22A C29G A37C G50C C66U	≤ 0.5
G6A C22G A45C G52C A57U A69C	≤ 0.5
G6A G39C G63A	≤ 0.5
G6A C11G A21G C27G C29U U35G	≤ 0.5
G6A U8C U19A U53C	≤ 0.5
G6C A15G G56C	≤ 0.5
G6A G12C U16C A21U G63C G67A	≤ 0.5
G6A C29U G50C U53C A57U C61G	≤ 0.5
G6A C29A	0.647
G6A C29G U32C	0.548
G6A C33G C55G C61G	≤ 0.5
G6C A36C U64A	0.539
G6A C11A A36G C61U C66U	≤ 0.5
G6A C29G A43U	≤ 0.5

Variant	yeast fitness
G6A G10C C34U A40C	≤ 0.5
G6A U19G A42G	≤ 0.5
G6A C31U A36G	≤ 0.5
G6A U64G	0.795
G6A G18A C22U	0.6
G6C A15C C31G C33G C55U C61U	≤ 0.5
G6A G23C C49G U53G A57G C61U	≤ 0.5
G6A C24U C46U	0.764
G6A G9A A36C A37U G51A C62G	≤ 0.5
G6A U13A C46G	≤ 0.5
G6A U26C C62U	≤ 0.5
G6A A45G A70U	0.775
G6A A45C	0.738
G6A C31U C55U	0.571
G6A A45C G58A	0.519
G6A C30G C55G	≤ 0.5
G6C A36U G39A	≤ 0.5
G6A U13G G50C	0.538
G6A U26G A36U	≤ 0.5
G6A G12A A20G C22G U26A G48C A65U	≤ 0.5
G6A C30G G67C A69G	≤ 0.5
G6A C61A C62U A65U A69C	≤ 0.5
G6A G52C A65U G67C	≤ 0.5
G6A U16A G63A	0.569

Variant	yeast fitness
G6A C34A A40U U59G	≤ 0.5
G6C A14G A20C C31A U64A G67A	≤ 0.5
G6A G10A U26A C27U C29A A65G G68C	≤ 0.5
G6A G51A C62U	0.643
G6A G50A C60A G68U	≤ 0.5
G6C A15U G23C C31G A37G G56C	≤ 0.5
G6A G9C C11G C34U U59A A69C	≤ 0.5
G6A G25A	0.859
G6A C24A G38A G39C	≤ 0.5
G6C A15U G23C C31G G41C G48C A69U	0.562
G6A G39U	0.79
G6A C22U U53G	0.653
G6C A20C C66G	0.957
G6C A15G G58C G68A	≤ 0.5
G6A U54G	0.611
G6A G48C G58A	0.57
G6A C22G A40C G41C G68C	≤ 0.5
G6A U7G C24A U26C	≤ 0.5
G6A C60A	0.515
G6C A15U C60G C66U	≤ 0.5
G6A G44A C46A G52A C66U	0.526
G6A C27U	0.785
G6A U19A U53A	≤ 0.5
G6C A20G G52A	≤ 0.5

Variant	yeast fitness
G6A C11A A15G C49G G51C	≤ 0.5
G6A C11A A14C U19C U32A A42C U54C C61U G68C	≤ 0.5
G6A G9C C11G G25A C34U G68A	≤ 0.5
G6A U8C A14U	0.564
G6C A14C C24U C29A G39C	≤ 0.5
G6A G9C G44C C66U	≤ 0.5
G6A C22G C33A A36C A43G C55G	≤ 0.5
G6A C24U C49A	≤ 0.5
G6A G17A U32C	≤ 0.5
G6A A69U	0.916
G6A G25C G48C	0.654
G6A G52C	0.635
G6A G18C A37C C60G A65G	≤ 0.5
G6A U35A A40U G41C C49A	≤ 0.5
G6C A20U A21G A37U C60G C62G	≤ 0.5
G6A G44A G56A	0.649
G6A C11A U53C	≤ 0.5
G6A C22G A57C C66A	≤ 0.5
G6A C31G A40U	0.688
G6A U19C A20U C22U C27G	≤ 0.5
G6A G10C C29U C61A C62U A65U A69C	≤ 0.5
G6A C24G C31G C34U	≤ 0.5
G6A G44A U59A A69U	≤ 0.5
